# Assay outcomes as filed in PubChem.
# Only some compounds are listed: those with a hit (about 2.5% of all), similar ones and a draw of the others.
# AP complement – alternative complement pathway inhibitors, primary screen, biochemical, ELISA, human serum, orthogonally pooled compounds; LPS-coated ELISA, C3 deposition; tested in compound mixtures; inhibition, % at 5 µM; actives 0.08% (n = 62,000); AID 1235, 2008;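 active means inhibition above 30% in each of the two pooled mixtures holding the compound, so the lower value exceeds 30%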
#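 Assay system: human serum alternative complement pathway, C3 deposition on LPS-coated wells; Dosing: 5 µM per compound in ten-compound mixtures; Detection: Anti-C3 ELISA, OD 450 nm; Buffer or medium: Mg2+-EGTA GVB++ buffer containing human serum at 1:15 dilution; Timing: 1 h at 37 °C; Replication: two different pools per compound.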
# Hsp90 inh – tumor Hsp90 inhibitors, primary screen, cell lysate, fluorescence polarization, NCI-N417 lysate; Heat shock protein HSP 90-alpha (Homo sapiens), P07900; Cy3B-geldanamycin FP displacement; inhibition, % at 30 µM; actives 0.35% (n = 64,000); AID 429, 2006;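 active means inhibition above 50%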
# JNK3 inh – JNK3 kinase activity inhibitors, primary screen, biochemical, human, purified enzyme; Mitogen-activated protein kinase 10 (Homo sapiens), P53779; HTS; inhibition, % at 8 µM; actives 0.61% (n = 60,000); AID 746, 2007; in the data active means inhibition above about 17%
# Target sequence (P53779 whole entry, looked up): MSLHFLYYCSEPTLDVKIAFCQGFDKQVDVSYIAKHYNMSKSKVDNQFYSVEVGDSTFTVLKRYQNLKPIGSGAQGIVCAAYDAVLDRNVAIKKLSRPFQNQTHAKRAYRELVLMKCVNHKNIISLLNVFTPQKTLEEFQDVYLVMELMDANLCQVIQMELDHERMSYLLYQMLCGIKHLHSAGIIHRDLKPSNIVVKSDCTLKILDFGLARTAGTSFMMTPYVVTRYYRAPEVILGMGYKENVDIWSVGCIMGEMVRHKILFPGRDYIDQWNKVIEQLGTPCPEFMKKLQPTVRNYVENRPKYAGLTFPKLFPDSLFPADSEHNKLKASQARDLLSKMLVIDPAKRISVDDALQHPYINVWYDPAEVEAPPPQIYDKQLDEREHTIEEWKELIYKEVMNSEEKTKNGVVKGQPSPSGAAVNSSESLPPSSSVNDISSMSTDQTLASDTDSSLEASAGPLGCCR
# HEK293 NFkB inh – inhibitors of PMA/ionomycin-induced NF-kB reporter, primary screen, antigen receptor NF-kB inhibitor project, cell-based, HEK-293 luciferase reporter, luminescence; HEK-293 NF-kB luciferase reporter; inhibition, % at 3 µM; AID 465, 2006; actives 0.21% (n = 62,000);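 active means inhibition above the mean of all tested compounds plus 3 SD, cut at about 40% in these data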
#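 Signal: luciferase luminescence; Material: HEK-293 cells with stable firefly luciferase reporter driven by four HIV NF-kB elements; Probe or stimulus: PMA with ionomycin; Replication: tested once; Times: 1 h compound pretreatment, then 16 h stimulation at 37 °C, 5% CO2; Benchmarks: DMSO and 10 µM reference inhibitor; Evaluation: per-plate % inhibition versus controls.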
# HER2 expr 66K – inhibitors of Her2 protein expression, primary screen, SKBR-3 cells, AlphaScreen, 66K library. Receptor tyrosine-protein kinase erbB-2 (Homo sapiens), P04626. SKBR-3 HER2 protein level, 18-24 h; stronger effect = lower value. HER2 level % of control, % at 10 µM. actives 0.69% (n = 65,000). AID 645, 2007;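 active means HER2 level under 5% of the carrier-only control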
# Jurkat viability – cytotoxicity toward Jurkat T cells, primary screen, cytotoxicity control, cell-based, Jurkat E6.1, 60K MLSMR library; inhibition, % at 4 µM; Jurkat E6.1 viability, ATP luminescence, 48 h; actives 1.2% (n = 56,000);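 active means inhibition above the mean inhibition of all tested compounds plus 3 SD, cut at about 28% in these data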
# A number is an active result; 0 = inactive; - = not tested or not shown.
SMILES,AP complement,Hsp90 inh,JNK3 inh,HEK293 NFkB inh,HER2 expr 66K,Jurkat viability
Cc1cccc2cc(C#N)c(SCC(=O)N3CC(=O)Nc4ccccc43)nc12,0,0,0,0,0,99
CCOc1ccc(-c2nc(N)ncc2-c2ccccc2)c(O)c1,0,0,51,0,0,0
CCOc1cc(S(=O)(=O)NCc2ccccn2)c(C)cc1C,0,0,0,0,0,0
CCCS(=O)(=O)N1CCC(C(=O)N2CCC(Cc3ccccc3)CC2)CC1,0,0,0,0,-27,0
CCNc1nc(NC(C)C)nc(OCCNS(=O)(=O)c2cc(C)ccc2C)n1,32,0,0,0,0,0
Cc1cc(=O)oc(C)c1C(=O)n1nc(C)c2c1C[C@@H]1[C@H]2C1(C)C,-,0,0,-,0,-
CC(=O)N1c2ccccc2N(Cc2ccc(C)cc2C)C(=O)C1(C)C,0,0,0,0,0,95.1
CCCCS(=O)(=O)/C=C\C=C/S(=O)(=O)CCCC,0,-,-,0,-17,-
Cc1nnc(SCC(=O)NCc2ccc3c(c2)OCO3)[nH]c1=O,0,0,0,0,0,0
COCCn1c(=S)[nH]c2ccc(N(C)C)cc2c1=O,0,0,0,0,0,0
C[C@H]1CC2C3CCC4=CC(=O)C=C[C@]4(C)[C@@]3(Cl)[C@@H](O)C[C@]2(C)[C@@]1(O)C(=O)CO (stereo partly specified),-,0,-,-,-,-
COc1cc(C)c(Cl)cc1S(=O)(=O)NCc1ccncc1,0,0,0,0,0,67
O=c1c2[nH]c3cccc(Cl)c3c2ncn1Cc1ccncc1,0,0,22.4,0,0,0
CC(=O)SC1CC2=CC(=O)CC[C@]2(C)C2CC[C@@]3(C)C(CC[C@@]34CCC(=O)O4)C12 (stereo partly specified),-,0,-,-,-,-
Cc1cc(NC(=O)CCS(=O)(=O)c2nc(-c3ccccc3)cc(C(F)(F)F)n2)no1,0,0,0,0,-,33
Cc1ccc(S(=O)(=O)N2CCN(C(=O)N3CCOCC3)C2c2ccc(N(C)C)cc2)cc1 (stereo unspecified),0,0,0,0,0,0
CC(C)CC(OC(=O)c1cccs1)C(=O)NCc1cccs1 (stereo unspecified),0,0,0,0,0,0
C=CCNc1nc2c(c(=O)n(C)c(=O)n2C)n1CCCCCC,0,0,0,0,0,82
Cc1ccc(CNC(=O)CSc2nc(N3CCCCC3)nc(N3CCCCC3)n2)cc1,0,0,0,0,0,0
CCN(CCNC(=O)C1CCN(c2nnc(-n3cccc3)s2)CC1)c1ccccc1,0,0,0,0,0,0
NC(=O)c1c(NC(=O)CSc2nnc(-c3ccccc3)n2CC2CCCO2)sc2c1CCC2 (stereo unspecified),0,0,0,0,0,0
CCOC(=O)c1ccc(NS(=O)(=O)c2cc(C)ccc2OC)cc1,0,0,0,0,0,0
Cc1cc(C)c2c(n1)nn1c(N3CCN(c4ccccc4C)CC3)cc(C)nc21,0,0,0,0,0,0
N#C/C(=C\c1ccc(O)c(O)c1)C(=O)NCCCc1ccccc1,0,68.5,0,-,0,-
COc1cccc(CNC(=O)C2CCCN(S(=O)(=O)c3c(C)n[nH]c3C)C2)c1 (stereo unspecified),0,0,0,0,0,0
SMILES,AP complement,Hsp90 inh,JNK3 inh,HEK293 NFkB inh,HER2 expr 66K,Jurkat viability
Cn1c(SCC2CCCCC2)nnc1-c1ccncc1,0,0,0,0,0,0
COc1ccc(-n2cnnc2SCC(=O)c2cc(C)n(Cc3cccs3)c2C)cc1,0,0,0,0,-20.8,0
O=C(CSc1nnnn1-c1ccccc1)CC(=O)Nc1ccc(Cl)cc1,0,0,0,0,0,0
CC(C)(C)OC(=O)N[C@@H](Cc1ccccc1)c1nnc(S(=O)(=O)Cc2ccccc2)o1,31,0,0,0,0,0
CC1C(=O)N(C)C(=O)c2nc[nH]c21 (stereo unspecified),-,0,-,-,-,-
Cc1cc(-c2cc(-c3ccc(Cl)cc3)nc(N)c2C#N)co1,-,0,0,-,0,-
